Active and inactive are the calls of the source. The rule behind the calls is not given here. Non-standard residues stand in square brackets, D forms with d. Residues, ends and D or L forms follow the SMILES beside them. *: point of attachment. Phe(4-guanidino) = N=C(N)Nc1ccc(C[C@H](N)C(=O)O)cc1; Hydrocinnamoyl = O=C(CCc1ccccc1)*; Phg = N[C@H](C(=O)O)c1ccccc1
Tested on: not listed separately
Test: Permeability of the compound at 200 uM incubated for 5 hrs by PAMPA
Type: physicochemical
Details: not given
Procedure, shortened: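 PAMPA in PBS: donor wells held 200 μM compound (triplicate) against PBS acceptor, 5 h at room temperature. Donor and acceptor concentrations were quantified by RP-18 HPLC-UV against calibration curves (10–200 μM). Pe and membrane retention were calculated by a literature method. Amiloride, caffeine, famotidine, furosemide and phenytoin served as references.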

SMILES | permeability
N=C(N)Nc1cccc([C@H](NC(=O)c2ccccc2)C(=O)N[C@@H](CCCCN)C(=O)N[C@H](C(N)=O)c2ccccc2)c1 | impermeable
N=C(N)c1ccc(C[C@H](NC(=O)c2ccccc2)C(=O)N[C@@H](CCCCN)C(=O)N[C@H](C(N)=O)c2ccccc2)cc1 | impermeable
N=C(N)c1cccc(C[C@H](NC(=O)c2ccccc2)C(=O)N[C@@H](CCCCN)C(=O)N[C@H](C(N)=O)c2ccccc2)c1 | impermeable
N=C(N)Nc1ccc(C[C@H](NC(=O)c2ccc(C(F)(F)F)cc2)C(=O)N[C@@H](CCCCN)C(=O)N[C@H](C(N)=O)c2ccccc2)cc1 | impermeable

Other lines, results leading:

permeability | SMILES
impermeable | CC(=N)Nc1ccc(C[C@H](NC(=O)c2ccccc2)C(=O)N[C@@H](CCCCN)C(=O)N[C@H](C(N)=O)c2ccccc2)cc1
impermeable | N=C(N)Nc1ccc(C[C@H](NC(=O)CCc2ccccc2)C(=O)N[C@@H](CCCCN)C(=O)N[C@H](C(N)=O)c2ccccc2)cc1 (Hydrocinnamoyl-[Phe(4-guanidino)]-Lys-[Phg]-NH2)

Target: T1, Trypsin (Homo sapiens, UniProt P07477+P07478+P35030)
Test: Inhibition of trypsin (unknown origin) at 50 uM preincubated with protein for 15 mins followed by boc-Val-Pro-Arg-AMC substrate addition measured by continuous fluorometric analysis
Type: protein assay
Details: not given
Procedure, shortened: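 Trypsin (1 nM) was preincubated 15 min with inhibitor (50 μM final) in 50 mM Tris-HCl pH 7.5, 150 mM NaCl, 0.05% Tween 20. boc-Val-Pro-Arg-AMC (50 μM final) was added. Continuous fluorescence at ex 355/em 460 nm; rate compared with an uninhibited control. Triplicate.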

SMILES | inhibition
N=C(N)Nc1cccc([C@H](NC(=O)c2ccccc2)C(=O)N[C@@H](CCCCN)C(=O)N[C@H](C(N)=O)c2ccccc2)c1 | 90.8%
N=C(N)c1ccc(C[C@H](NC(=O)c2ccccc2)C(=O)N[C@@H](CCCCN)C(=O)N[C@H](C(N)=O)c2ccccc2)cc1 | 17.4%
N=C(N)c1cccc(C[C@H](NC(=O)c2ccccc2)C(=O)N[C@@H](CCCCN)C(=O)N[C@H](C(N)=O)c2ccccc2)c1 | 37%
N=C(N)Nc1ccc(C[C@H](NC(=O)c2ccc(C(F)(F)F)cc2)C(=O)N[C@@H](CCCCN)C(=O)N[C@H](C(N)=O)c2ccccc2)cc1 | 12.8%

Next, values leading:

inhibition | SMILES
0% | CC(=N)Nc1ccc(C[C@H](NC(=O)c2ccccc2)C(=O)N[C@@H](CCCCN)C(=O)N[C@H](C(N)=O)c2ccccc2)cc1
23.6% | N=C(N)Nc1ccc(C[C@H](NC(=O)CCc2ccccc2)C(=O)N[C@@H](CCCCN)C(=O)N[C@H](C(N)=O)c2ccccc2)cc1 (Hydrocinnamoyl-[Phe(4-guanidino)]-Lys-[Phg]-NH2)

Tested on: dengue virus type 2
Test: Antiviral activity against wild type Dengue virus (serotype 2) infected in human Huh-7 cells assessed as inhibition of viral replication at 50 uM incubated for 48 hrs measured by Cell-Titer Glo Luminescent viability assay
Type: functional
Details: Huh-7, 48 h

SMILES | inhibition at 50 µM
N=C(N)c1ccc(C[C@H](NC(=O)c2ccccc2)C(=O)N[C@@H](CCCCN)C(=O)N[C@H](C(N)=O)c2ccccc2)cc1 | 32.4%
N=C(N)Nc1ccc(C[C@H](NC(=O)CCc2ccccc2)C(=O)N[C@@H](CCCCN)C(=O)N[C@H](C(N)=O)c2ccccc2)cc1 (Hydrocinnamoyl-[Phe(4-guanidino)]-Lys-[Phg]-NH2) | 8.8%

Target: T1, Trypsin
Test: Inhibition of trypsin (unknown origin) preincubated with protein for 15 mins followed by boc-Val-Pro-Arg-AMC substrate addition measured by continuous fluorometric analysis
Type: protein assay
Details: not given

SMILES | IC50
N=C(N)Nc1cccc([C@H](NC(=O)c2ccccc2)C(=O)N[C@@H](CCCCN)C(=O)N[C@H](C(N)=O)c2ccccc2)c1 | 7100 nM

Tested on: dengue virus type 2
Test: Inhibition of Dengue virus (serotype 2) NS2B-NS3 protease at 50 uM preincubated with protein for 15 mins followed by Abz-Nle-Lys-Arg-Arg-Ser-3-(NO2)Tyr substrate addition measured by continuous fluorometric analysis
Details: not given
Procedure, shortened: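 Continuous FRET assay in 50 mM Tris-HCl pH 9.0, 10% ethylene glycol, 0.0016% Brij 58. DENV2 protease (100 nM) was preincubated 15 min with inhibitor (50 μM final), then Abz-Nle-Lys-Arg-Arg-Ser-3-(NO2)Tyr (50 μM final; Km 105 μM) was added. Read at ex 320/em 405 nm as slope over 15 min, relative to an uninhibited control. Triplicate.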

SMILES | inhibition
N=C(N)Nc1cccc([C@H](NC(=O)c2ccccc2)C(=O)N[C@@H](CCCCN)C(=O)N[C@H](C(N)=O)c2ccccc2)c1 | 98.8%
N=C(N)c1ccc(C[C@H](NC(=O)c2ccccc2)C(=O)N[C@@H](CCCCN)C(=O)N[C@H](C(N)=O)c2ccccc2)cc1 | 100%
N=C(N)c1cccc(C[C@H](NC(=O)c2ccccc2)C(=O)N[C@@H](CCCCN)C(=O)N[C@H](C(N)=O)c2ccccc2)c1 | 94%
N=C(N)Nc1ccc(C[C@H](NC(=O)c2ccc(C(F)(F)F)cc2)C(=O)N[C@@H](CCCCN)C(=O)N[C@H](C(N)=O)c2ccccc2)cc1 | 100%

The remaining lines, values ahead:

inhibition | SMILES
76.6% | CC(=N)Nc1ccc(C[C@H](NC(=O)c2ccccc2)C(=O)N[C@@H](CCCCN)C(=O)N[C@H](C(N)=O)c2ccccc2)cc1
101% | N=C(N)Nc1ccc(C[C@H](NC(=O)CCc2ccccc2)C(=O)N[C@@H](CCCCN)C(=O)N[C@H](C(N)=O)c2ccccc2)cc1 (Hydrocinnamoyl-[Phe(4-guanidino)]-Lys-[Phg]-NH2)

Tested on: not listed separately
Test: Inhibition of Dengue virus (serotype 2) NS2B-NS3 protease preincubated with protein for 15 mins followed by Abz-Nle-Lys-Arg-Arg-Ser-3-(NO2)Tyr substrate addition measured by continuous fluorometric analysis
Set-up: species or system dengue virus type 2
Details: not given
Procedure, shortened: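 DENV2 protease (100 nM) in Tris-HCl pH 9.0/ethylene glycol/Brij 58 buffer, preincubated 15 min with inhibitor, then 50 μM FRET substrate added. Read at ex 320/em 405 nm over 15 min. Done for compounds with ≥70% inhibition, using series of 0–2.5, 0–6 or 0–30 μM, in triplicate, with nonlinear fitting. Ki came from substrate at 50–200 μM via Cheng–Prusoff.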

SMILES | IC50 | Ki
N=C(N)Nc1cccc([C@H](NC(=O)c2ccccc2)C(=O)N[C@@H](CCCCN)C(=O)N[C@H](C(N)=O)c2ccccc2)c1 | 3090 nM | –
N=C(N)c1ccc(C[C@H](NC(=O)c2ccccc2)C(=O)N[C@@H](CCCCN)C(=O)N[C@H](C(N)=O)c2ccccc2)cc1 | 440 nM | 232 nM
N=C(N)c1cccc(C[C@H](NC(=O)c2ccccc2)C(=O)N[C@@H](CCCCN)C(=O)N[C@H](C(N)=O)c2ccccc2)c1 | 3070 nM | –
N=C(N)Nc1ccc(C[C@H](NC(=O)c2ccc(C(F)(F)F)cc2)C(=O)N[C@@H](CCCCN)C(=O)N[C@H](C(N)=O)c2ccccc2)cc1 | 690 nM | –

The remaining molecules from weak to strong by IC50, led by results:

IC50 | SMILES | Ki
12700 nM | CC(=N)Nc1ccc(C[C@H](NC(=O)c2ccccc2)C(=O)N[C@@H](CCCCN)C(=O)N[C@H](C(N)=O)c2ccccc2)cc1 | –
890 nM | N=C(N)Nc1ccc(C[C@H](NC(=O)CCc2ccccc2)C(=O)N[C@@H](CCCCN)C(=O)N[C@H](C(N)=O)c2ccccc2)cc1 (Hydrocinnamoyl-[Phe(4-guanidino)]-Lys-[Phg]-NH2) | –

Tested on: not listed separately
Test: Half life in Sprague-Dawley rat liver microsomes at 100 uM incubated for 30 mins by HPLC analysis
Type: ADME
Details: not given
Procedure, shortened: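 Pooled male Sprague-Dawley rat liver microsomes (0.2 mg/mL protein) with NADPH (5 mM) in DPBS, preincubated 15 min at 37 °C. Compound (100 μM) was then incubated 30 min at 37 °C. Aliquots at 0, 2, 5, 10, 20 and 30 min were quenched with acetonitrile, iced, and centrifuged. Parent remaining was measured by RP-HPLC-UV peak area versus reference. Testosterone served as activity control.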

SMILES | half-life at 100 µM
N=C(N)Nc1ccc(C[C@H](NC(=O)CCc2ccccc2)C(=O)N[C@@H](CCCCN)C(=O)N[C@H](C(N)=O)c2ccccc2)cc1 (Hydrocinnamoyl-[Phe(4-guanidino)]-Lys-[Phg]-NH2) | 18 min

Tested on: not listed separately
Test: Cytotoxicity against human HuH7 cells at 50 uM incubated for 48 hrs measured by Cell-Titer Glo Luminescent viability Assay
Type: cell-based
Details: huh-7, 48 h

SMILES | Activity
N=C(N)c1ccc(C[C@H](NC(=O)c2ccccc2)C(=O)N[C@@H](CCCCN)C(=O)N[C@H](C(N)=O)c2ccccc2)cc1 | Non-toxic
N=C(N)Nc1ccc(C[C@H](NC(=O)CCc2ccccc2)C(=O)N[C@@H](CCCCN)C(=O)N[C@H](C(N)=O)c2ccccc2)cc1 (Hydrocinnamoyl-[Phe(4-guanidino)]-Lys-[Phg]-NH2) | Non-toxic

Target: Prothrombin (Homo sapiens, UniProt P00734)
Test: Inhibition of human thrombin at 25 uM preincubated with protein for 15 mins followed by boc-Val-Pro-Arg-AMC substrate addition measured after 10 mins by continuous fluorometric analysis
Details: not given

SMILES | inhibition
N=C(N)Nc1cccc([C@H](NC(=O)c2ccccc2)C(=O)N[C@@H](CCCCN)C(=O)N[C@H](C(N)=O)c2ccccc2)c1 | 41.7%
N=C(N)c1ccc(C[C@H](NC(=O)c2ccccc2)C(=O)N[C@@H](CCCCN)C(=O)N[C@H](C(N)=O)c2ccccc2)cc1 | 18%
N=C(N)c1cccc(C[C@H](NC(=O)c2ccccc2)C(=O)N[C@@H](CCCCN)C(=O)N[C@H](C(N)=O)c2ccccc2)c1 | 71.1%
N=C(N)Nc1ccc(C[C@H](NC(=O)c2ccc(C(F)(F)F)cc2)C(=O)N[C@@H](CCCCN)C(=O)N[C@H](C(N)=O)c2ccccc2)cc1 | inactive

The next lines start with the values.

inhibition | SMILES
7.7% | CC(=N)Nc1ccc(C[C@H](NC(=O)c2ccccc2)C(=O)N[C@@H](CCCCN)C(=O)N[C@H](C(N)=O)c2ccccc2)cc1
6.4% | N=C(N)Nc1ccc(C[C@H](NC(=O)CCc2ccccc2)C(=O)N[C@@H](CCCCN)C(=O)N[C@H](C(N)=O)c2ccccc2)cc1 (Hydrocinnamoyl-[Phe(4-guanidino)]-Lys-[Phg]-NH2)

Target: Genome polyprotein (West Nile virus) (UniProt P06935)
Test: Inhibition of West Nile virus NS2B-NS3 protease at 50 uM preincubated with protein for 15 mins followed by Abz-Gly-Leu-Lys-Arg-Gly-Gly-3-(NO2)-Tyr substrate addition measured by continuous fluorometric analysis
Details: not given
Procedure, shortened: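 WNV NS2B-NS3pro (150 nM) was preincubated 15 min with inhibitor (50 μM final) in 50 mM Tris-HCl pH 9.0, 10% ethylene glycol, 0.0016% Brij 58. Abz-Gly-Leu-Lys-Arg-Gly-Gly-3-(NO2)-Tyr (50 μM; Km 212 μM) started the reaction. Continuous read at ex 320/em 405 nm for 15 min against an uninhibited control. Triplicate.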

Sequence of Genome polyprotein (West Nile virus) (P06935 whole entry): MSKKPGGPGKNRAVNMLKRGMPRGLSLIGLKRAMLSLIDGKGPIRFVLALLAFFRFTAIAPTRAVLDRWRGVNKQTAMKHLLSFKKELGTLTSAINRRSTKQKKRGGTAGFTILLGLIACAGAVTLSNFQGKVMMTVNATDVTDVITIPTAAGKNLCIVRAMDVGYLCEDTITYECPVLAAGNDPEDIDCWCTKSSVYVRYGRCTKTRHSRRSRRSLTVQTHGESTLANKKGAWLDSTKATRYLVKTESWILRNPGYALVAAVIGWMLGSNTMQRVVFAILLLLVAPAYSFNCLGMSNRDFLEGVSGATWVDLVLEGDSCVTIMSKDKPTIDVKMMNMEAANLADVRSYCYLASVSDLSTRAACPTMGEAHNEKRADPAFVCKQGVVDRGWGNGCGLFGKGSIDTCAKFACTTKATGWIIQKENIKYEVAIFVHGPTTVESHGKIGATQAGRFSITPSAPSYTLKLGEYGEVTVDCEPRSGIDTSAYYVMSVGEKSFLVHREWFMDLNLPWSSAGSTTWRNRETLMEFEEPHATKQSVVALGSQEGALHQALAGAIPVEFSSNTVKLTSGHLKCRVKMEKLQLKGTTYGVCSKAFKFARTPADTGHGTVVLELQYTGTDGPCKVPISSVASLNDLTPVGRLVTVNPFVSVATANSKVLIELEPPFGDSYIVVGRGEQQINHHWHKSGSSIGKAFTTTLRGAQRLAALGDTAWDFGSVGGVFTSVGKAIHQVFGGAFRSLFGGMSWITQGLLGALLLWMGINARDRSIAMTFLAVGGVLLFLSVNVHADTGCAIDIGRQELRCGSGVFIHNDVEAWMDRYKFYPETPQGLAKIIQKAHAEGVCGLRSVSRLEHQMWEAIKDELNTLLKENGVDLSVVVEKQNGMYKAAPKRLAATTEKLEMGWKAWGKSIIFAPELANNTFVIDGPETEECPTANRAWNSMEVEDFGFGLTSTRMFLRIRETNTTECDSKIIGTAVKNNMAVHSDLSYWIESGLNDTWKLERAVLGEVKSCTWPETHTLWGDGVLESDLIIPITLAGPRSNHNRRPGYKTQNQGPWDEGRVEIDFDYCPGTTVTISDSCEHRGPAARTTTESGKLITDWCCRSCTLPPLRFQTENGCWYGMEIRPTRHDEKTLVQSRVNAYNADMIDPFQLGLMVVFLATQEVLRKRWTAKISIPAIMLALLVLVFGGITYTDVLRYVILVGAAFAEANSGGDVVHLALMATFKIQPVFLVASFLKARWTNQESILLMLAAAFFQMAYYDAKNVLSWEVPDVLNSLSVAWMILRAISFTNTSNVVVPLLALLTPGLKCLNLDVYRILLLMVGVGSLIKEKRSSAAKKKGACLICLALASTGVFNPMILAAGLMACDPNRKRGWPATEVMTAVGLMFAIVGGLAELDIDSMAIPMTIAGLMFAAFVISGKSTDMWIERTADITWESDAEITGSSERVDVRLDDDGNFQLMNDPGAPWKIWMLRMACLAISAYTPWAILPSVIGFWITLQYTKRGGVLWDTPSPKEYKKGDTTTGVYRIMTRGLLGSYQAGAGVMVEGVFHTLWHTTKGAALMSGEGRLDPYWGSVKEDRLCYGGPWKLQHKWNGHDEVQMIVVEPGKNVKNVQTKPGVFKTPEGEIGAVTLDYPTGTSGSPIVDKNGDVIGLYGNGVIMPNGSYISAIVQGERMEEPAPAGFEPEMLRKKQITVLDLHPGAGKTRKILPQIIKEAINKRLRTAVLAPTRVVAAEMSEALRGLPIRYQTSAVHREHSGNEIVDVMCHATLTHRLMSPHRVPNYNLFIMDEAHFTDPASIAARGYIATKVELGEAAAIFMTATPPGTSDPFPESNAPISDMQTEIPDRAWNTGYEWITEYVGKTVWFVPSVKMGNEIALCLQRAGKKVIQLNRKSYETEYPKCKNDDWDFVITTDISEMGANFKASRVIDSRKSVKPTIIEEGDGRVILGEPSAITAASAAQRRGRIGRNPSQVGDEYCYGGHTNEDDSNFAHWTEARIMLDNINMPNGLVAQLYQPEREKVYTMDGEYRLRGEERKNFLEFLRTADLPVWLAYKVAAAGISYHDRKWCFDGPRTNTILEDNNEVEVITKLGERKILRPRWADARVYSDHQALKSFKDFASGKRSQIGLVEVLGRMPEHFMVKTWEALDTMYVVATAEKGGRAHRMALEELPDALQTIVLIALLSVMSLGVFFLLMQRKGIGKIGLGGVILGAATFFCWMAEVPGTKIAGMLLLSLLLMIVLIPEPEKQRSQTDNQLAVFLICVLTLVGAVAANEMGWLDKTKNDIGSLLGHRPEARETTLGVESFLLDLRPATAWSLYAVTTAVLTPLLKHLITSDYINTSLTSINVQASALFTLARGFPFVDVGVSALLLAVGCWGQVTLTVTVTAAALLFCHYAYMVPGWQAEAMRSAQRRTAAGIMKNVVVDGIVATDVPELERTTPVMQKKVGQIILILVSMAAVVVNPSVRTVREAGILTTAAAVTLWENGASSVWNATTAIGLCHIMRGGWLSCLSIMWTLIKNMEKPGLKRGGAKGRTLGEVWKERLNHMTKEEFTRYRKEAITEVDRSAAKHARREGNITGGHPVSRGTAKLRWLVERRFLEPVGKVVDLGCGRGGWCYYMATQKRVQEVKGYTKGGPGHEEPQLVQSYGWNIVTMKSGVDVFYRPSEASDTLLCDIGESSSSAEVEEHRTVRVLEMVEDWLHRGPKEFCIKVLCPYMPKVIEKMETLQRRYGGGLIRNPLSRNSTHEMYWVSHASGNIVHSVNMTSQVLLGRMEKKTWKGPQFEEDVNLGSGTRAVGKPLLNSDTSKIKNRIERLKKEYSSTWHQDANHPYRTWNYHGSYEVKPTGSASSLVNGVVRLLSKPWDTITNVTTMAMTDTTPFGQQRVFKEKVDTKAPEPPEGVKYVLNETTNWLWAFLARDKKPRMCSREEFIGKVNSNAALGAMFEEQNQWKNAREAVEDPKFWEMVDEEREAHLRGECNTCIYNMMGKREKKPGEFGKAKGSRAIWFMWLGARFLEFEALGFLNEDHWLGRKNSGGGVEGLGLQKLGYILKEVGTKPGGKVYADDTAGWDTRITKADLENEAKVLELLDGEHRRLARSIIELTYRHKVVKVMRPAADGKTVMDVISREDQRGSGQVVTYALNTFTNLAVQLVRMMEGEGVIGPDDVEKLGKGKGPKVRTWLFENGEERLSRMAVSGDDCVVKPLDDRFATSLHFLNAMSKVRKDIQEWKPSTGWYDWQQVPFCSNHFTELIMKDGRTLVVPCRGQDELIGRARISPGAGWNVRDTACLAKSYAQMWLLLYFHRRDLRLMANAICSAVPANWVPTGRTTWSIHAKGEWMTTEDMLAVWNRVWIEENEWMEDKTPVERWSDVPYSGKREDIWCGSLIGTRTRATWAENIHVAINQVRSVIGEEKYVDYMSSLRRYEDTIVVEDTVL

SMILES | inhibition
N=C(N)Nc1cccc([C@H](NC(=O)c2ccccc2)C(=O)N[C@@H](CCCCN)C(=O)N[C@H](C(N)=O)c2ccccc2)c1 | 89.4%
N=C(N)c1ccc(C[C@H](NC(=O)c2ccccc2)C(=O)N[C@@H](CCCCN)C(=O)N[C@H](C(N)=O)c2ccccc2)cc1 | 59.1%
N=C(N)c1cccc(C[C@H](NC(=O)c2ccccc2)C(=O)N[C@@H](CCCCN)C(=O)N[C@H](C(N)=O)c2ccccc2)c1 | 39.5%
N=C(N)Nc1ccc(C[C@H](NC(=O)c2ccc(C(F)(F)F)cc2)C(=O)N[C@@H](CCCCN)C(=O)N[C@H](C(N)=O)c2ccccc2)cc1 | 42.2%

Now from value to molecule:

inhibition | SMILES
34.2% | CC(=N)Nc1ccc(C[C@H](NC(=O)c2ccccc2)C(=O)N[C@@H](CCCCN)C(=O)N[C@H](C(N)=O)c2ccccc2)cc1
44.3% | N=C(N)Nc1ccc(C[C@H](NC(=O)CCc2ccccc2)C(=O)N[C@@H](CCCCN)C(=O)N[C@H](C(N)=O)c2ccccc2)cc1 (Hydrocinnamoyl-[Phe(4-guanidino)]-Lys-[Phg]-NH2)
